According to ChEMBL document CHEMBL1158161, “Study of chemical stability of antivirally active 5-azacytosine acyclic nucleoside phosphonates using NMR spectroscopy” (Bioorg Med Chem, 2008):
In brackets after ≈: the same amount, converted by molar mass.

Key:
[1] = Cytotoxicity against HEL cells; assay type: cell-based; conditions: human
[2] = Stability in 1 M glycine solution assessed as half life; assay type: physicochemical
In short: (§1)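 Hydrolytic decomposition was followed by ¹H NMR on 30 mg samples in D₂O, with spectra recorded periodically. Media were 1 M glycine (pH 5.75), PBS (pH 7.4, phosphate with NaCl), or 50 mM phosphate at pH 4.0 or 10.0. Buffers were made in H₂O, lyophilized and redissolved in D₂O. Low-field signals were integrated to give a rate constant k and a half-life.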

[3] = Stability in PBS assessed as half life; assay type: physicochemical; in short: as §1
[4] = Stability in PBS at pH 7.4 assessed as half life; assay type: physicochemical; in short: as §1
[5] = Stability in 1 M glycine solution at pH 5.8 assessed as half life; assay type: physicochemical; in short: as §1
[6] = Stability in phosphate buffer at pH 10.0 assessed as half life; assay type: physicochemical; in short: as §1
[7] = Stability in phosphate buffer at pH 4.0 assessed as half life; assay type: physicochemical; in short: as §1
Human betaherpesvirus 6 = experiment: Antiviral activity against HHV6; assay type: functional, organism-based
Vaccinia virus = experiment: Antiviral activity against vaccinia virus; assay type: functional, organism-based; conditions: Orthopoxvirus vaccinia
Human alphaherpesvirus 3 = experiment: Antiviral activity against VZV; assay type: functional, organism-based
Human betaherpesvirus 5 = experiment: Antiviral activity against HCMV; assay type: functional, organism-based
Human alphaherpesvirus 1 = experiment: Antiviral activity against HSV1; assay type: functional, organism-based

Row | Structure (SMILES) | CC50 [1] [µg/mL] | MCC [1] [µg/mL] | half-life [2] [days] | half-life [3] [days] | further results
1 | NC(N)=NC(=O)NC[C@@H](COC=O)OCP(=O)(O)O | > 100 | > 100 | 4.75 | 4.98 | –
2 | Nc1ncn(C[C@H](O)CO)c(=O)n1 | – | – | – | – | half-life [4]: 19.6 days; half-life [5]: 15.8 days; half-life [6]: 10.3 days; half-life [7]: 17.8 days
3 | NC(N)=NC(=O)NC[C@H]1COP(=O)(O)CO1 | > 100 | > 100 | 14.7 | 29.7 | –
4 | NC(N)=NC(=O)NCCOCP(=O)(O)O | > 100 | > 100 | 26.2 | 39.3 | –
5 | CCCCCCCCCCCCCCCCCCOP1(=O)CO[C@@H](Cn2cnc(N)nc2=O)CO1 (stereo not given in full) | – | – | – | – | EC50 (Human betaherpesvirus 6): 8 ng/mL (≈ 0.0155 µM); EC50 (Vaccinia virus): 0.037 µg/mL (≈ 0.0719 µM); EC50 (Human alphaherpesvirus 3): ≤ 0.14 ng/mL; EC50 (Human betaherpesvirus 5): ≤ 0.14 ng/mL; EC50 (Human alphaherpesvirus 1): 3 ng/mL (≈ 0.00583 µM)
6 | NC(N)=NC(=O)NC[C@H](O)CO | > 100 | > 100 | 16.1 | 19.6 | –
